Records with an inconclusive call do not appear. Active and inactive are the calls of the source.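 How the source made its calls: active means a converged dose-response curve, firm or less certain, in at least 2 of 3 replicates; inactive means the rest, inconclusive results apart.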

In the test the test system is native HEK293 thallium flux, FluoZin2 fluorescence, ouabain. Description: parental HEK Tl+ uptake potency, primary conditions – HEK cells, counterscreen, counter-screen for KCC2 modulator project, dose response (AID 1753). A digest of the protocol: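 Assay system: native untransfected HEK cells, thallium flux counterscreen with ouabain. Buffer or medium: HBSS, 20 mM HEPES, 0.2 mM ouabain. Also added: thallium stimulus. Compound dosing: 11-point threefold dilution series, top dose 30 µM. Timing: 10–20 s post-thallium window. Detection: kinetic FluoZin2 fluorescence (dye loaded at 0.5 µM), 1 Hz reads. Repeats: three replicates, fitted individually.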
Regarding `CCCC(=O)OCC[N+](C)(C)C`, the EC50 (in general, the concentration needed to bring the measured effect to its halfway point) was 0.0081 µM (inactive).
The value for `Cc1nn(-c2ccccc2)c2sc(C(=O)N(Cc3ccco3)C(C)C(=O)NC(C)(C)C)cc12` (stereo not drawn) was 10.4 µM (inactive); that for `CCOc1cccc(C(=O)NC(=S)Nc2cccc(C)c2)c1` was 7.28 µM; that for `CC(=O)c1cccc(NC(=S)NC(=O)c2ccc(C)cc2)c1` was 0.888 µM.
Take `O=C(NC(=S)Nc1ccc2c(c1)OCO2)c1ccc(Cl)cc1`: the EC50 is 0.0757 µM (inactive).
With `CC(C)c1ccc(OCC(=O)NNC(=O)c2cnccn2)cc1`, the EC50 was 12.2 µM (inactive).
`NC(=S)N=Nc1c(O)n(Cc2ccccc2)c2ccccc12`: the EC50 was 0.124 µM (inactive).
On to `Cc1onc(-c2ccccc2Cl)c1C(=O)NC(=S)Nc1ccc(C(C)C)cc1`, for which the EC50 is 0.178 µM.
The value for `Cc1ccc(-c2n[nH]c(=S)n2/N=C/C=C\c2ccccc2[N+](=O)[O-])cc1` was 1.47 µM.
For the compound `NC(=S)N=Nc1c(O)n(Cc2ccc(F)cc2)c2ccccc12`, the EC50 is 2.25 µM.
In the case of `COC(=O)[C@@H](NC(=O)O[C@@H]1C(=O)c2ccc(OC)cc2O[C@H]1c1cccc(C(F)(F)F)c1)C(C)C`, the EC50 was 1.68 µM.
Turning to `CCOc1[nH]n(-c2ccccc2)c(=O)c1C=Nc1ccc(F)cc1F`, the EC50 is 1.43 µM.
With `COc1ccc(-c2nnc(-c3ccc(OCC(C)C)cc3)o2)cc1`, the EC50 is 0.777 µM (inactive).
Next, `Cn1nnnc1SCCNCc1ccncc1`: 0.021 µM (inactive); `COc1ccc(N2C(=S)N=C(Nc3cccc(C)c3)C23CCCCC3)cc1`: 1.92 µM.
Next, `COC(=O)c1sccc1NC(=S)OC`: 1.8 µM; `O=C(NC(=S)Nc1cccc2cccnc12)c1cccs1`: 0.114 µM (inactive); `COc1ccc(Cn2c(=S)[nH]c3ccccc32)cc1`: 0.436 µM.

The values above are taken from PubChem BioAssay AID1753 (Vanderbilt High Throughput Screening Facility, 2009).
